Active and inactive are the calls of the source. No cut-off for these calls is given here.
Experiments:
Type in all cases: functional
[1] = system: HCT-116; assay: Cytotoxicity against human HCT116 cells after 2 days by sulforhodamine B assay; conditions: HCT-116, 48 h
Procedure, shortened: (§1)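 NCI60 multi-dose screen, 59 human tumour lines available. Cells exposed to compound across a 5-log mol/L concentration range for 2 days, then fixed and stained with sulphorhodamine B, optical density read. Growth inhibition calculated against time-zero control and untreated cells. GI50 derived from the dose series, average of two replicates.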

[2] = system: A549; assay: Cytotoxicity against human A549/ATCC cells after 2 days by sulforhodamine B assay; conditions: A549, 48 h; procedure, shortened: as §1
[3] = system: MCF7; assay: Cytotoxicity against human MCF7 cells after 2 days by sulforhodamine B assay; conditions: MCF7, 48 h; procedure, shortened: as §1
[4] = system: SF-295; assay: Cytotoxicity against human SF295 cells after 2 days by sulforhodamine B assay; conditions: SF-295, 48 h; procedure, shortened: as §1
[5] = Cytotoxicity against human Hs578T cells after 2 days by sulforhodamine B assay; conditions: Hs-578T, 48 h; procedure, shortened: as §1
[6] = system: SN12C; assay: Cytotoxicity against human SN12C cells after 2 days by sulforhodamine B assay; conditions: 48 h; procedure, shortened: as §1
[7] = system: NCI-H322M; assay: Cytotoxicity against human NCI-H322M cells after 2 days by sulforhodamine B assay; conditions: 48 h; procedure, shortened: as §1
[8] = system: CAKI-1; assay: Cytotoxicity against human CAKI-1 cells after 2 days by sulforhodamine B assay; conditions: CAKI-1, 48 h; procedure, shortened: as §1
[9] = system: SR; assay: Cytotoxicity against human SR cells after 2 days by sulforhodamine B assay; conditions: 48 h
Procedure, shortened: (§2)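 NCI DTP NCI60 multi-dose screen (59 human tumour lines available). Cells exposed to compound over a 5-log mol/L concentration range for 2 days, then fixed and stained with sulphorhodamine B, with optical density read. Growth inhibition calculated relative to time-zero cells and untreated cells, giving GI50 (half-maximal growth inhibition concentration). Average of two replicates.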

[10] = system: HT-29; assay: Cytotoxicity against human HT-29 cells after 2 days by sulforhodamine B assay; conditions: HT-29, 48 h; procedure, shortened: as §1
[11] = system: NCI-H226; assay: Cytotoxicity against human NCI-H226 cells after 2 days by sulforhodamine B assay; conditions: NCI-H226, 48 h; procedure, shortened: as §1
[12] = system: HCC 2998; assay: Cytotoxicity against human HCC2998 cells after 2 days by sulforhodamine B assay; conditions: HCC 2998, 48 h; procedure, shortened: as §1
[13] = system: UACC-257; assay: Cytotoxicity against human UACC257 cells after 2 days by sulforhodamine B assay; conditions: UACC-257, 48 h; procedure, shortened: as §2
[14] = system: OVCAR-4; assay: Cytotoxicity against human OVCAR4 cells after 2 days by sulforhodamine B assay; procedure, shortened: as §1
[15] = system: NCI-H460; assay: Cytotoxicity against human NCI-H460 cells after 2 days by sulforhodamine B assay; conditions: NCI-H460, 48 h; procedure, shortened: as §1
[16] = system: PC-3; assay: Cytotoxicity against human PC3 cells after 2 days by sulforhodamine B assay; conditions: PC-3, 48 h; procedure, shortened: as §1
[17] = Cytotoxicity against human NCI-ADR-RES cells after 2 days by sulforhodamine B assay; conditions: 48 h; procedure, shortened: as §1
[18] = system: MDA-MB-231; assay: Cytotoxicity against human MDA-MB-231 cells after 2 days by sulforhodamine B assay; conditions: MDA-MB-231, 48 h; procedure, shortened: as §1
[19] = system: HCT-15; assay: Cytotoxicity against human HCT15 cells after 2 days by sulforhodamine B assay; conditions: HCT-15, 48 h; procedure, shortened: as §1
[20] = system: UACC-62; assay: Cytotoxicity against human UACC62 cells after 2 days by sulforhodamine B assay; conditions: UACC-62, 48 h; procedure, shortened: as §2
[21] = system: 786-0; assay: Cytotoxicity against human 786-0 cells after 2 days by sulforhodamine B assay; conditions: 786-0, 48 h; procedure, shortened: as §1
[22] = system: MOLT-4; assay: Cytotoxicity against human MOLT4 cells after 2 days by sulforhodamine B assay; conditions: MOLT-4, 48 h; procedure, shortened: as §1
[23] = system: SNB-75; assay: Cytotoxicity against human SNB75 cells after 2 days by sulforhodamine B assay; conditions: SNB-75, 48 h; procedure, shortened: as §2
[24] = system: Malme-3M; assay: Cytotoxicity against human MALME-3M cells after 2 days by sulforhodamine B assay; conditions: 48 h; procedure, shortened: as §1
[25] = system: COLO 205; assay: Cytotoxicity against human COLO205 cells after 2 days by sulforhodamine B assay; conditions: COLO 205, 48 h; procedure, shortened: as §1
[26] = system: UO-31; assay: Cytotoxicity against human UO31 cells after 2 days by sulforhodamine B assay; conditions: UO-31, 48 h; procedure, shortened: as §2
[27] = system: DU-145; assay: Cytotoxicity against human DU145 cells after 2 days by sulforhodamine B assay; conditions: DU-145, 48 h; procedure, shortened: as §1
[28] = system: ACHN; assay: Cytotoxicity against human ACHN cells after 2 days by sulforhodamine B assay; conditions: 48 h; procedure, shortened: as §1
[29] = system: CCRF-CEM; assay: Cytotoxicity against human CCRF-CEM cells after 2 days by sulforhodamine B assay; conditions: 48 h; procedure, shortened: as §1
[30] = system: SK-MEL-28; assay: Cytotoxicity against human SK-MEL-28 cells after 2 days by sulforhodamine B assay; conditions: SK-MEL-28, 48 h; procedure, shortened: as §1
[31] = read-out: LC50 (the source's name)

**Q.** With CC/C(=C(/c1ccc(OCCN(C)C)cc1)c1ccc(OC(=O)CCCCCCCCC(=O)C2=C(C)/C(=C/c3[nH]c(-c4ccc[nH]4)cc3OC)N=C2C)cc1)c1ccccc1 as the molecule, how does the GI50 [1] read?
**A.** 3.39 µM

**Q.** What about the LC50 (concentration killing 50% of cells vs time zero) [1] of the same molecule?
**A.** > 100 µM

**Q.** And the TGI [1]?
**A.** 21.9 µM

**Q.** And the GI50 [2]?
**A.** 4.17 µM

**Q.** What about the LC50 (concentration giving 50% net cell kill) [2] of the same molecule?
**A.** > 100 µM

**Q.** What about the TGI [2] of the same molecule?
**A.** > 100 µM

**Q.** What about the GI50 [3] of the same molecule?
**A.** 160 nM

**Q.** And the LC50 (concentration giving 50% net cell kill) [3]?
**A.** > 100 µM

**Q.** What about the TGI [3] of the same molecule?
**A.** 11 µM

**Q.** And the GI50 [4]?
**A.** 10.7 µM

**Q.** What about the LC50 [4] of the same molecule?
**A.** > 100 µM

**Q.** And the TGI [4]?
**A.** 61.7 µM

**Q.** And the GI50 [5]?
**A.** 4.79 µM

**Q.** And the TGI [5]?
**A.** 85.1 µM

**Q.** And the CC50 [5, 31]?
**A.** > 100 µM

**Q.** What about the GI50 [6] of the same molecule?
**A.** 7.59 µM

**Q.** And the TGI [6]?
**A.** > 100 µM

**Q.** And the CC50 [6, 31]?
**A.** > 100 µM

**Q.** And the GI50 [7]?
**A.** > 100 µM

**Q.** What about the LC50 (concentration killing 50% of cells) [7] of the same molecule?
**A.** > 100 µM

**Q.** And the TGI [7]?
**A.** > 100 µM

**Q.** What about the GI50 [8] of the same molecule?
**A.** 6.92 µM

**Q.** What about the LC50 (concentration killing 50% of the cells present at time zero) [8] of the same molecule?
**A.** > 100 µM

**Q.** What about the TGI [8] of the same molecule?
**A.** > 100 µM

**Q.** And the GI50 [9]?
**A.** 4.07 µM

**Q.** What about the LC50 (concentration giving 50% net cell kill) [9] of the same molecule?
**A.** > 100 µM

**Q.** What about the TGI [9] of the same molecule?
**A.** > 100 µM

**Q.** What about the GI50 [10] of the same molecule?
**A.** 5.13 µM

**Q.** What about the LC50 [10] of the same molecule?
**A.** > 100 µM

**Q.** What about the TGI [10] of the same molecule?
**A.** > 100 µM

**Q.** What about the GI50 [11] of the same molecule?
**A.** > 100 µM

**Q.** And the LC50 [11]?
**A.** > 100 µM

**Q.** What about the TGI [11] of the same molecule?
**A.** > 100 µM

**Q.** And the GI50 [12]?
**A.** > 100 µM

**Q.** What about the LC50 (50% lethal concentration) [12] of the same molecule?
**A.** > 100 µM

**Q.** What about the TGI [12] of the same molecule?
**A.** > 100 µM

**Q.** What about the GI50 [13] of the same molecule?
**A.** 63.1 µM

**Q.** And the TGI [13]?
**A.** > 100 µM

**Q.** What about the CC50 [13, 31] of the same molecule?
**A.** > 100 µM

**Q.** What about the Activity [14] of the same molecule?
**A.** inactive

**Q.** And the LC50 (concentration killing 50% of cells) ([14]; OVCAR-4, 48 h)?
**A.** > 100 µM

**Q.** What about the TGI ([14]; OVCAR-4, 48 h) of the same molecule?
**A.** > 100 µM

**Q.** What about the GI50 [15] of the same molecule?
**A.** 4.27 µM

**Q.** What about the LC50 [15] of the same molecule?
**A.** > 100 µM

**Q.** What about the TGI [15] of the same molecule?
**A.** > 100 µM

**Q.** And the GI50 [16]?
**A.** 5.89 µM

**Q.** What about the LC50 (concentration killing 50% of cells) [16] of the same molecule?
**A.** > 100 µM

**Q.** And the TGI [16]?
**A.** > 100 µM

**Q.** And the GI50 [17]?
**A.** 31.6 µM

**Q.** And the TGI [17]?
**A.** > 100 µM

**Q.** What about the CC50 [17, 31] of the same molecule?
**A.** > 100 µM

**Q.** And the GI50 [18]?
**A.** 3.39 µM

**Q.** What about the LC50 [18] of the same molecule?
**A.** > 100 µM

**Q.** What about the TGI [18] of the same molecule?
**A.** 18.2 µM

**Q.** What about the GI50 [19] of the same molecule?
**A.** 5.13 µM

**Q.** And the LC50 [19]?
**A.** > 100 µM

**Q.** And the TGI [19]?
**A.** 97.7 µM

**Q.** And the GI50 [20]?
**A.** 3.39 µM

**Q.** And the TGI [20]?
**A.** 18.2 µM

**Q.** And the CC50 [20, 31]?
**A.** > 100 µM

**Q.** And the GI50 [21]?
**A.** 5.25 µM

**Q.** And the LC50 (concentration killing 50% of cells) [21]?
**A.** > 100 µM

**Q.** What about the TGI [21] of the same molecule?
**A.** > 100 µM

**Q.** And the GI50 [22]?
**A.** 5.13 µM

**Q.** What about the TGI [22] of the same molecule?
**A.** > 100 µM

**Q.** What about the CC50 [22, 31] of the same molecule?
**A.** > 100 µM

**Q.** And the GI50 [23]?
**A.** 4.17 µM

**Q.** What about the LC50 (concentration killing 50% of starting cells) [23] of the same molecule?
**A.** > 100 µM

**Q.** And the TGI [23]?
**A.** > 100 µM

**Q.** What about the GI50 [24] of the same molecule?
**A.** 40.7 µM

**Q.** And the LC50 [24]?
**A.** > 100 µM

**Q.** What about the TGI [24] of the same molecule?
**A.** > 100 µM

**Q.** What about the GI50 [25] of the same molecule?
**A.** 8.13 µM

**Q.** And the LC50 (concentration killing 50% of cells) [25]?
**A.** > 100 µM

**Q.** What about the TGI [25] of the same molecule?
**A.** 77.6 µM

**Q.** What about the GI50 [26] of the same molecule?
**A.** 4.47 µM

**Q.** And the LC50 [26]?
**A.** > 100 µM

**Q.** And the TGI [26]?
**A.** > 100 µM

**Q.** And the GI50 [27]?
**A.** 8.13 µM

**Q.** What about the LC50 (concentration killing 50% of starting cells) [27] of the same molecule?
**A.** > 100 µM

**Q.** And the TGI [27]?
**A.** > 100 µM

**Q.** What about the GI50 [28] of the same molecule?
**A.** 7.76 µM

**Q.** What about the LC50 (concentration killing 50% of cells) [28] of the same molecule?
**A.** > 100 µM

**Q.** What about the TGI [28] of the same molecule?
**A.** > 100 µM

**Q.** And the GI50 [29]?
**A.** 760 nM

**Q.** And the TGI [29]?
**A.** > 100 µM

**Q.** And the CC50 [29, 31]?
**A.** > 100 µM

**Q.** And the GI50 [30]?
**A.** 43.6 µM

**Q.** And the LC50 [30]?
**A.** > 100 µM

**Q.** And the TGI [30]?
**A.** > 100 µM

From ChEMBL document CHEMBL2417509, “Synthesis and biological evaluation of prodigiosene conjugates of porphyrin, estrone and 4-hydroxytamoxifen” (2013)
